Activity calls are given as the source filed them. The rule behind the calls is not given here.
Legend:
HeLa [1] = experiment: Cytotoxicity against human HeLa cells assessed as reduction in cell viability measured after 48 hrs by sulforhodamine B assay; assay type: functional; conditions: read-out: LC50 (the source's name)
In short: (§1)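 HeLa cells exposed to compound for 48 h, then growth measured by sulforhodamine B (SRB) staining. GI50 (50% growth inhibition), TGI (total growth inhibition) and LC50 (50% cytotoxicity) were read from concentration–response data. Values are average ± SEM, n = 3–5.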

HeLa [2] = experiment: Antiproliferative activity against human HeLa cells assessed as growth inhibition measured after 48 hrs by sulforhodamine B assay; assay type: functional; in short: as §1
SK-OV-3 [3] = experiment: Antiproliferative activity against human SKOV3 cells assessed as reduction in cell growth at 0.01 to 10 uM incubated for 48 hrs by SRB assay; assay type: functional, cell-based; conditions: dose microM 0.01-10, time 48.0 hrs
SK-OV-3 [4] = experiment: Antiproliferative activity against human SKOV3-M6/6 cells assessed as reduction in cell growth at 0.01 to 10 uM incubated for 48 hrs by SRB assay; assay type: functional, cell-based; conditions: dose microM 0.01-10, time 48.0 hrs
OVCAR-5 = experiment: Antiproliferative activity against human OVCAR-5 cells assessed as reduction in cell growth at 0.01 to 10 uM incubated for 48 hrs by SRB assay; assay type: functional, cell-based; conditions: dose microM 0.01-10, time 48.0 hrs
ES2 = experiment: Antiproliferative activity against human ES-2 cells assessed as reduction in cell growth at 0.01 to 10 uM incubated for 48 hrs by SRB assay; assay type: functional, cell-based; conditions: dose microM 0.01-10, time 48.0 hrs
HCC1937 = experiment: Cytotoxicity against human HCC1937 cells assessed as reduction in cell viability measured after 48 hrs by sulforhodamine B assay; assay type: functional; conditions: read-out: LC50 (the source's name)
In short: (§2)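 Breast lines were tested in a 48 h SRB assay: four molecularly diverse triple-negative lines plus nontumorigenic MCF 10A, with MCF 10A tested up to 50 μM. LC50 values came from concentration–response curves. Complete cytotoxicity was taken as the concentration giving full cell kill after 48 h incubation.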

MDA-MB-231 = experiment: Cytotoxicity against human MDA-MB-231 cells assessed as reduction in cell viability measured after 48 hrs by sulforhodamine B assay; assay type: functional; in short: as §2
BT-549 = experiment: Cytotoxicity against human BT-549 cells assessed as reduction in cell viability measured after 48 hrs by sulforhodamine B assay; assay type: functional; conditions: read-out: LC50 (the source's name); in short: as §2
Sus scrofa = species on record: Sus scrofa; experiment: Inhibition of porcine brain tubulin polymerization assessed as reduction in rate and extent of tubulin polymerization at 20 uM by turbidimetric assay
In short: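 Purified porcine brain tubulin (20 μM) was incubated with 20 μM compound or DMSO vehicle. Polymerization was monitored turbidimetrically after shift to 37 °C.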

MDA-MB-453 = experiment: Cytotoxicity against human MDA-MB-453 cells assessed as reduction in cell viability measured after 48 hrs by sulforhodamine B assay; assay type: functional; in short: as §2
[5] = Selectivity index, ratio of LC50 for human HeLa cells to LC50 for human HCC1937 cells measured after 48 hrs by sulforhodamine B assay; assay type: functional

C[C@]12CC[C@H]3[C@@H](CC[C@H]4C[C@@H]5O[C@@H]5C[C@@]43C)[C@@H]1[C@H](O)[C@H]1O[C@H]12
CC50 (HeLa [1]): > 50 µM
GI50 (HeLa [2]): > 50 µM
TGI (HeLa [2]): > 50 µM

C[C@]12C[C@@H]3N[C@@H]3C[C@@H]1CC[C@H]1[C@@H]3[C@@H]4O[C@@H]4C(=O)[C@@]3(C)CC[C@@H]12
CC50 (HeLa [1]): 1.42 µM
GI50 (HeLa [2]): 0.47 µM
TGI (HeLa [2]): 0.75 µM

C[C@]12C[C@H]3O[C@H]3C[C@@H]1CC[C@@H]1[C@@H]2CC[C@]2(C)C=CC(=O)[C@@H]12
CC50 (HeLa [1]): 18.2 µM
GI50 (HeLa [2]): 9.2 µM
TGI (HeLa [2]): 12.8 µM

C[C@]12C[C@H]3O[C@H]3C[C@@H]1CC[C@@H]1[C@@H]2CC[C@]2(C)C(=O)CC[C@@H]12
CC50 (HeLa [1]): 43.4 µM
GI50 (HeLa [2]): 19.2 µM
TGI (HeLa [2]): 29.8 µM

CC(C)(C)OC(=O)N1[C@@H]2C[C@@]3(C)[C@@H](CC[C@H]4[C@@H]5[C@@H]6O[C@@H]6C(=O)[C@@]5(C)CC[C@@H]43)C[C@@H]21
CC50 (HeLa [1]): 0.73 µM
GI50 (HeLa [2]): 0.64 µM
TGI (HeLa [2]): 0.68 µM

C[C@]12C[C@H]3O[C@H]3C[C@@H]1CC[C@H]1[C@@H]3[C@@H]4O[C@@H]4C(=O)O[C@@]3(C)CC[C@@H]12
CC50 (HeLa [1]): > 50 µM
GI50 (HeLa [2]): 28.2 µM
TGI (HeLa [2]): > 50 µM

C[C@]12CC=CC[C@@H]1CC[C@H]1[C@@H]3[C@@H]4O[C@@H]4C(=O)[C@@]3(C)CC[C@@H]12
CC50 (HeLa [1]): 1.48 µM
GI50 (HeLa [2]): 0.7 µM
TGI (HeLa [2]): 1 µM

CC(=O)O[C@H]1[C@H]2[C@H]([C@@H]3[C@@H](O)[C@@H]4[C@H]([C@H](C)[C@H]5O[C@]56OC(=O)[C@@](C)(O)[C@]46C)[C@@]3(C)[C@H]1OC(C)=O)[C@@H](O)C(=O)[C@H]1C[C@@H]3O[C@@H]3[C@H](OC(C)=O)[C@]21C
Activity (SK-OV-3 [3]): Active
Activity (SK-OV-3 [4]): Active
Activity (OVCAR-5): Active
Activity (ES2): Active

C[C@]12C[C@H]3O[C@H]3C[C@@H]1CC[C@@H]1[C@@H]2CC[C@]2(C)C(=O)C=C[C@@H]12
CC50 (HeLa [1]): 0.86 µM
GI50 (HeLa [2]): 0.31 µM
TGI (HeLa [2]): 0.51 µM
CC50 (HCC1937): 1.78 µM
CC50 (MDA-MB-231; read-out: LC50 (the source's name)): 1.58 µM
CC50 (BT-549): 0.45 µM
inhibition (Sus scrofa): Active

C[C@]12CC[C@H](O)C[C@@H]1CC[C@H]1[C@@H]3[C@@H]4O[C@@H]4C(=O)[C@@]3(C)CC[C@@H]12
CC50 (HeLa [1]): 2.2 µM
GI50 (HeLa [2]): 1.3 µM
TGI (HeLa [2]): 1.8 µM
CC50 (HCC1937): 0.82 µM
LC50 (concentration killing 50% of cells) (MDA-MB-231): 1.4 µM
CC50 (BT-549): 1.43 µM
LC50 (concentration killing 50% of cells) (MDA-MB-453): 1.08 µM
RatioLC50 [5]: 2

CO[C@@H]1CC(=O)[C@@]2(C)CC[C@H]3[C@@H](CC(=O)[C@H]4CC=CC[C@@]43C)[C@H]12
CC50 (HeLa [1]): > 50 µM
GI50 (HeLa [2]): 19.4 µM
TGI (HeLa [2]): 35.5 µM

Cc1ccc(S(=O)(=O)N2[C@@H]3C[C@@]4(C)[C@@H](CC[C@H]5[C@@H]6[C@@H]7O[C@@H]7C(=O)[C@@]6(C)CC[C@@H]54)C[C@@H]32)cc1 (stereo partly specified)
CC50 (HeLa [1]): 0.66 µM
GI50 (HeLa [2]): 0.45 µM
TGI (HeLa [2]): 0.54 µM
CC50 (HCC1937): 0.76 µM
LC50 (concentration killing 50% of cells) (MDA-MB-231): 0.47 µM
CC50 (BT-549): 0.26 µM
inhibition (Sus scrofa): inactive
LC50 (concentration killing 50% of cells) (MDA-MB-453): 0.35 µM

C[C@]12CC=CC[C@@H]1C(=O)C[C@H]1[C@@H]3[C@@H]4O[C@@H]4C(=O)[C@@]3(C)CC[C@@H]12
CC50 (HeLa [1]): 1.57 µM
GI50 (HeLa [2]): 0.82 µM
TGI (HeLa [2]): 1.09 µM

CO[C@@H]1CC(=O)[C@@]2(C)CC[C@H]3[C@@H](C[C@H](O)[C@H]4C[C@@H]5O[C@@H]5C[C@@]43C)[C@H]12
CC50 (HeLa [1]): > 50 µM
GI50 (HeLa [2]): > 50 µM
TGI (HeLa [2]): > 50 µM

CO[C@@H]1CC(=O)[C@@]2(C)CC[C@H]3[C@@H](C[C@H](O)[C@H]4CC=CC[C@@]43C)[C@H]12
CC50 (HeLa [1]): 48.1 µM
GI50 (HeLa [2]): 17.5 µM
TGI (HeLa [2]): 30.1 µM

C[C@]12CC=CC[C@@H]1[C@@H](O)C[C@@H]1[C@@H]2CC[C@]2(C)C(=O)C=C[C@@H]12
CC50 (HeLa [1]): 0.7 µM
GI50 (HeLa [2]): 0.277 µM
TGI (HeLa [2]): 0.41 µM

C[C@]12CCC(=O)C[C@@H]1CC[C@H]1[C@@H]3[C@@H]4O[C@@H]4C(=O)[C@@]3(C)CC[C@@H]12
CC50 (HeLa [1]): 1.9 µM
GI50 (HeLa [2]): 1 µM
TGI (HeLa [2]): 1.4 µM
CC50 (HCC1937): 0.7 µM
LC50 (concentration killing 50% of cells) (MDA-MB-231): 1.23 µM
CC50 (BT-549): 1.34 µM
LC50 (concentration killing 50% of cells) (MDA-MB-453): 1.01 µM
RatioLC50 [5]: 2

C[C@]12CC=CC[C@@H]1[C@@H](O)C[C@H]1[C@@H]3[C@@H]4O[C@@H]4C(=O)[C@@]3(C)CC[C@@H]12
CC50 (HeLa [1]): 1.32 µM
GI50 (HeLa [2]): 0.71 µM
TGI (HeLa [2]): 0.93 µM

C[C@]12CC=CC[C@@H]1C(=O)C[C@@H]1[C@@H]2CC[C@]2(C)C(=O)C=C[C@@H]12
CC50 (HeLa [1]): 1.29 µM
GI50 (HeLa [2]): 0.76 µM
TGI (HeLa [2]): 0.98 µM

C[C@]12C[C@H]3O[C@H]3C[C@@H]1[C@@H](O)C[C@H]1[C@@H]3[C@@H]4O[C@@H]4C(=O)[C@@]3(C)CC[C@@H]12
CC50 (HeLa [1]): 3.29 µM
GI50 (HeLa [2]): 2.01 µM
TGI (HeLa [2]): 2.5 µM

C[C@]12CCC(=O)C[C@@H]1CC[C@@H]1[C@@H]2CC[C@]2(C)C(=O)C=C[C@@H]12
CC50 (HeLa [1]): 1.27 µM
GI50 (HeLa [2]): 0.38 µM
TGI (HeLa [2]): 0.75 µM

C[C@]12C[C@H]3O[C@H]3C[C@@H]1[C@@H](O)C[C@@H]1[C@@H]2CC[C@]2(C)C(=O)C=C[C@@H]12
CC50 (HeLa [1]): 2.37 µM
GI50 (HeLa [2]): 1.18 µM
TGI (HeLa [2]): 1.62 µM
inhibition (Sus scrofa): Active

C[C@]12C[C@H]3O[C@H]3C[C@@H]1CC[C@@H]1[C@@H]2CC[C@]2(C)[C@@H]3O[C@@H]3C[C@@H]12
CC50 (HeLa [1]): > 50 µM
GI50 (HeLa [2]): > 50 µM
TGI (HeLa [2]): > 50 µM

C[C@]12C[C@H]3O[C@H]3C[C@@H]1C(=O)C[C@@H]1[C@@H]2CC[C@]2(C)C(=O)C=C[C@@H]12
CC50 (HeLa [1]): 2.04 µM
GI50 (HeLa [2]): 0.76 µM
TGI (HeLa [2]): 1.28 µM
inhibition (Sus scrofa): Active

C[C@]12CC[C@H](O)C[C@@H]1CC[C@@H]1[C@@H]2CC[C@]2(C)C(=O)C=C[C@@H]12
CC50 (HeLa [1]): 1.18 µM
GI50 (HeLa [2]): 0.42 µM
TGI (HeLa [2]): 0.77 µM

C[C@]12C[C@H]3O[C@H]3C[C@@H]1C(=O)C[C@H]1[C@@H]3[C@@H]4O[C@@H]4C(=O)[C@@]3(C)CC[C@@H]12
CC50 (HeLa [1]): 3.7 µM
GI50 (HeLa [2]): 2.06 µM
TGI (HeLa [2]): 2.66 µM

C[C@]12C[C@H]3O[C@H]3C[C@@H]1CC[C@@H]1[C@@H]2CC[C@]2(C)[C@@H]3O[C@@H]3C(=O)[C@@H]12
CC50 (HeLa [1]): > 50 µM
GI50 (HeLa [2]): 34.7 µM
TGI (HeLa [2]): > 50 µM

CO[C@@H]1CC(=O)[C@@]2(C)CC[C@H]3[C@@H](CC(=O)[C@H]4C[C@@H]5O[C@@H]5C[C@@]43C)[C@H]12
CC50 (HeLa [1]): > 50 µM
GI50 (HeLa [2]): > 50 µM
TGI (HeLa [2]): > 50 µM
